Measured values: ChEMBL document CHEMBL1781892, “Microwave assisted synthesis and structure-activity relationship of 4-hydroxy-N'-[1-phenylethylidene]-2H/2-methyl-1,2-benzothiazine-3-carbohydrazide 1,1-dioxides as anti-microbial agents” (2011)

Tests used:
Type in all cases: functional
Trichoderma viride [1] = assay: Antifungal activity against Trichoderma viride using 1 x 10^5 spore/100 uL assessed as 99.5% fungal killing of original inoculum after 72 hrs by microdilution method
Curvularia australiensis [2] = assay: Antifungal activity against Drechslera australiensis using 1 x 10^5 spore/100 uL assessed as 99.5% fungal killing of original inoculum after 72 hrs by microdilution method
Aspergillus flavus [3] = assay: Antifungal activity against Aspergillus flavus using 1 x 10^5 spore/100 uL assessed as 99.5% fungal killing of original inoculum after 72 hrs by microdilution method
[4] = Antifungal activity against Trichoderma reesei using 1 x 10^5 spore/100 uL assessed as 99.5% fungal killing of original inoculum after 72 hrs by microdilution method
[5] = Antifungal activity against Trichoderma reesei using 1 x 10^5 spore/100 uL after 72 hrs by microdilution method
Method in brief: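 Spores washed from malt agar cultures with sterile 0.85% saline plus 0.1% Tween 80, adjusted to about 1.0×10^5 per 100 µl well. Compounds from a 1 mg/ml DMSO stock were serially diluted in malt broth with inoculum in 96-well plates and incubated 72 h at 28 °C. MIC is the lowest concentration with no visible growth under a binocular microscope. DMSO served as negative control.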

Aspergillus flavus [6] = assay: Antifungal activity against Aspergillus flavus using 1 x 10^5 spore/100 uL after 72 hrs by microdilution method
Aspergillus fumigatus [7] = assay: Antifungal activity against Aspergillus fumigatus using 1 x 10^5 spore/100 uL after 72 hrs by microdilution method
Trichoderma viride [8] = assay: Antifungal activity against Trichoderma viride using 1 x 10^5 spore/100 uL after 72 hrs by microdilution method
Aspergillus fumigatus [9] = assay: Antifungal activity against Aspergillus fumigatus using 1 x 10^5 spore/100 uL assessed as 99.5% fungal killing of original inoculum after 72 hrs by microdilution method
Curvularia australiensis [10] = assay: Antifungal activity against Drechslera australiensis using 1 x 10^5 spore/100 uL after 72 hrs by microdilution method
Aspergillus niger [11] = assay: Antifungal activity against Aspergillus niger using 1 x 10^5 spore/100 uL assessed as 99.5% fungal killing of original inoculum after 72 hrs by microdilution method
Aspergillus niger [12] = assay: Antifungal activity against Aspergillus niger using 1 x 10^5 spore/100 uL after 72 hrs by microdilution method
Bacillus thuringiensis = assay: Antibacterial activity against Bacillus thuringiensis using 1 x 10^4 CFU/ml inoculum after 24 hrs by microdilution method
Escherichia coli = assay: Antibacterial activity against Escherichia coli using 1 x 10^4 CFU/ml inoculum after 24 hrs by microdilution method
Staphylococcus aureus = assay: Antibacterial activity against Staphylococcus aureus using 1 x 10^4 CFU/ml inoculum after 24 hrs by microdilution method
Bacillus subtilis = assay: Antibacterial activity against Bacillus subtilis using 1 x 10^4 CFU/ml inoculum after 24 hrs by microdilution method
Bacillus cereus = assay: Antibacterial activity against Bacillus cereus using 1 x 10^4 CFU/ml inoculum after 24 hrs by microdilution method
Pseudomonas aeruginosa = assay: Antibacterial activity against Pseudomonas aeruginosa using 1 x 10^4 CFU/ml inoculum after 24 hrs by microdilution method

SMILES	MFC (Trichoderma viride [1]) [×10⁻² umol]	MFC (Curvularia australiensis [2]) [×10⁻² umol]	MFC (Aspergillus flavus [3]) [×10⁻² umol]	MFC [4] [×10⁻² µmol]	MIC [5] [×10⁻² µmol]	MIC (Aspergillus flavus [6]) [×10⁻² umol]	MIC (Aspergillus fumigatus [7]) [×10⁻² umol]	MIC (Trichoderma viride [8]) [×10⁻² umol]	MFC (Aspergillus fumigatus [9]) [×10⁻² umol]	MIC (Curvularia australiensis [10]) [×10⁻² umol]	MFC (Aspergillus niger [11]) [×10⁻² umol]	MIC (Aspergillus niger [12]) [×10⁻² umol]	MIC (Bacillus thuringiensis) [×10⁻² umol]	MIC (Escherichia coli) [×10⁻² umol]	MIC (Staphylococcus aureus) [×10⁻² umol]	MIC (Bacillus subtilis) [×10⁻² umol]	MIC (Bacillus cereus) [×10⁻² umol]	MIC (Pseudomonas aeruginosa) [×10⁻² umol]
CN1C(C(=O)NN)=C(O)c2ccccc2S1(=O)=O	>200	>200	>200	> 200	> 100	>100	>100	>100	>200	>100	>200	>100						
NNC(=O)C1=C(O)c2ccccc2S(=O)(=O)N1	>200	>200	>200	> 200	> 100	>100	>100	>100	>200	>100	>200	>100						
C/C(=N\NC(=O)C1=C(O)c2ccccc2S(=O)(=O)N1C)c1ccccc1Br	149.9	151.7	168.5	151	74.5	89.4	83.6	75.4	163.6	76.2	186	93.1						
c1ccc(-c2ccc(C(c3ccccc3)n3ccnc3)cc2)cc1 (stereo unspecified) [BIFONAZOLE]	80	75	64	78	60.2	48	48	64	64	57.5	64	48						
C/C(=N\NC(=O)C1=C(O)c2ccccc2S(=O)(=O)N1C)c1ccc(Cl)c(Cl)c1	122.5	122.6	150	158	59	75	68.1	61.2	136.3	61.5	149.5	75						
C/C(=N\NC(=O)C1=C(O)c2ccccc2S(=O)(=O)N1C)c1ccc(Cl)cc1	134.4	128.6	162.3	124	62.2	81.7	72.6	67.2	143.6	64.3	166.4	82	12.3	31	30.9	11.6	11	32.3
C/C(=N\NC(=O)C1=C(O)c2ccccc2S(=O)(=O)N1)c1ccc(Cl)cc1Cl	125.7	123.9	143.5	119	59.4	71.8	67.4	62.9	142.5	62	149	74.6						
C/C(=N\NC(=O)C1=C(O)c2ccccc2S(=O)(=O)N1C)c1ccc(Cl)cc1Cl	125	122.7	143.1	118	59.1	71.6	67.3	62.7	134.7	61.5	148.3	74.2						
C/C(=N\NC(=O)C1=C(O)c2ccccc2S(=O)(=O)N1)c1ccccc1Br	142.4	158.4	177.7	147	74.8	90	83.8	75.6	157.3	76.3	186.8	93.2						
C/C(=N\NC(=O)C1=C(O)c2ccccc2S(=O)(=O)N1)c1ccc(Br)cc1	188.2	143.9	173.2	130	74.9	93.7	85.7	74.4	191	77.5	188.5	96.4						
CN[C@@H]1[C@H](O[C@H]2[C@H](O[C@H]3[C@H](O)[C@@H](O)[C@H](N=C(N)N)[C@@H](O)[C@@H]3N=C(N)N)O[C@@H](C)[C@]2(O)C=O)O[C@@H](CO)[C@H](O)[C@H]1O [STREPTOMYCIN]													4.4	16.5	16.5	4.2	4.3	16.5
C/C(=N\NC(=O)C1=C(O)c2ccccc2S(=O)(=O)N1)c1ccc(Cl)cc1	114.7	130.5	163	125	62.5	81.9	72.7	67.3	140.1	64.4	145.4	82.9	12.3	31.2	30.8	12.5	11.7	32.4
C/C(=N\NC(=O)C1=C(O)c2ccccc2S(=O)(=O)N1)c1ccccc1Cl	123.9	125.1	164.6	123	61.4	87.3	76.2	66.8	150.4	63.8	179.1	89.6	12.1	32.5	31.3	11.4	11.5	
C/C(=N\NC(=O)C1=C(O)c2ccccc2S(=O)(=O)N1)c1ccc(Cl)c(Cl)c1	118.7	123.4	150.3	108	59.2	75.2	68.1	61.3	136.2	61.8	150.2	75.2						
C/C(=N\NC(=O)C1=C(O)c2ccccc2S(=O)(=O)N1C)c1ccc(Br)cc1	139.4	148.4	189.8	142	74.6	93.4	85.5	74.3	177	77.3	>200	96						
